{"source": "ChEMBL document CHEMBL3352291", "about": "“Synthesis and structure-activity relationship of thiobarbituric acid derivatives as potent inhibitors of urease” (Bioorg Med Chem, 2014)", "data": [{"assay": "Inhibition of Bacillus pasteurii urease using urea substrate assessed as reduction in ammonia production after 15 mins by indophenol's method", "design": "species or system Sporosarcina pasteurii", "summary_of_the_method": "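One unit of B. pasteurii urease in buffer containing 100 mM urea, incubated with test compound (added as 1 mM solution) at 30 °C for 15 min. Ammonia was measured by the indophenol method: phenol reagent and alkali reagent were added, and the increase in absorbance at 630 nm was read after 50 min on a plate reader.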", "units": {"IC50": "µM"}, "values": [{"smiles": "O=C1NC(=S)NC(=O)C1=Cc1c[nH]c2ccccc12", "IC50": 171}, {"smiles": "CN(C)c1ccc(C=C2C(=O)NC(=S)NC2=O)cc1", "IC50": 58.5}, {"smiles": "O=C1NC(=S)NC(=O)C1=Cc1ccc(O)cc1O", "IC50": 32.1}, {"smiles": "O=C1NC(=S)NC(=O)C1=Cc1ccc(O)c(O)c1", "IC50": 1.61}, {"smiles": "COc1ccc(C=C2C(=O)NC(=S)NC2=O)cc1O", "IC50": 22.8}, {"smiles": "O=C1NC(=S)NC(=O)C1=Cc1ccc(O)c(O)c1O", "IC50": 25.2}, {"smiles": "COc1cc(C=C2C(=O)NC(=S)NC2=O)cc(OC)c1O", "IC50": 46.5}, {"smiles": "COc1cc(Br)c(C=C2C(=O)NC(=S)NC2=O)cc1OC", "IC50": 47.3}, {"smiles": "O=C1NC(=S)NC(=O)C1=Cc1cccs1", "IC50": 21.5}, {"smiles": "CSc1ccc(C=C2C(=O)NC(=S)NC2=O)cc1", "IC50": 18.1}, {"smiles": "O=C1NC(=S)NC(=O)C1=Cc1c(Cl)c2cc(Br)ccc2oc1=O", "IC50": 62.8}, {"smiles": "O=C1NC(=S)NC(=O)C1=Cc1ccncc1", "IC50": 16}, {"smiles": "Cc1cccc(C=C2C(=O)NC(=S)NC2=O)n1", "IC50": 16}, {"smiles": "COc1cc(C=C2C(=O)NC(=S)NC2=O)c(OC)cc1Br", "IC50": 43.3}, {"smiles": "COc1cc(C=C2C(=O)NC(=S)NC2=O)cc(I)c1O", "IC50": 42.5}, {"smiles": "O=C1NC(=S)NC(=O)C1C=C1c2ccccc2Cc2ccccc21", "IC50": 137}, {"smiles": "O=C1NC(=S)NC(=O)C1=Cc1cc(Cl)cc(Cl)c1O", "IC50": 50.3}, {"smiles": "Nc1ccccc1C=C1C(=O)NC(=S)NC1=O", "IC50": 32.3}, {"smiles": "O=C1NC(=S)NC(=O)C1=Cc1ccc(C=C2C(=O)NC(=S)NC2=O)cc1", "IC50": 6.7}, {"smiles": "O=C1NC(=S)NC(=O)C1=Cc1cc(Br)c(O)c(Br)c1", "IC50": 10.6}, {"smiles": "Cc1ccccc1C=C1C(=O)NC(=S)NC1=O", "IC50": 42.1}, {"smiles": "CCOc1ccc(C=C2C(=O)NC(=S)NC2=O)cc1", "IC50": 29.4}, {"smiles": "COc1cccc(C=C2C(=O)NC(=S)NC2=O)c1O", "IC50": 19.2}, {"smiles": "Cc1ccc(C=C2C(=O)NC(=S)NC2=O)o1", "IC50": 18.2}, {"smiles": "COc1ccc(O)c(C=C2C(=O)NC(=S)NC2=O)c1", "IC50": 32.7}, {"smiles": "O=C1NC(=S)NC(=O)C1=Cc1c(O)ccc2ccccc12", "IC50": 21.4}, {"smiles": "COc1ccc(C=C2C(=O)NC(=S)NC2=O)cc1OC", "IC50": 14.3}, {"smiles": "NC(N)=S", "note": "[THIOUREA]", "IC50": 21}]}]}
